core dimer inh: HCV core protein dimerization inhibition. actives 0.33% (n = 300,000). TR-FRET GST/Flag-core106 dimerization, 1536-well. inhibition, % at 5 µM;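 active means inhibition above the mean of all tested compounds plus 3 SD, set per screening campaign, cut at about 45% in these data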
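System – GST-tagged and Flag-tagged HCV core protein residues 1-106 · Repeats – one well for each compound · Technique – TR-FRET 671 and 617 nm emission · Doses – one concentration, 5 µM, in 0.5% DMSO · Times – 4 h, 22.5 °C incubation · Also added – Eu donor and XL665 acceptor anti-tag antibodies · Measure – percent inhibition of core106 dimerization signal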
NadD block: NadD (S. aureus) enzyme inhibition; actives 0.78% (n = 360,000); purified NadD enzyme, colorimetric absorbance read-out; inhibition, % at 20 µM; in the data active means inhibition above about 26%
VIM-2 inhibitor: inhibitors of Pseudomonas aeruginosa VIM-2 metallo-beta-lactamase; purified VIM-2, nitrocefin hydrolysis, epi-absorbance fluorescence; inhibition, % at 5.6 µM; actives 0.89% (n = 290,000);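 active means inhibition above the mean of all tested compounds plus 3 SD, cutoff set per screening run, cut at about 7.5% in these data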;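 further: red hydrolysis product quenches plate fluorescence so inhibitors raise well fluorescence; 0% = enzyme with DMSO and 100% = DMSO without enzyme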
IMP-1 inhibitor: inhibitors of Pseudomonas aeruginosa IMP-1 metallo-beta-lactamase; purified IMP-1, nitrocefin hydrolysis, epi-absorbance fluorescence; inhibition, % at 5.6 µM; actives 0.45% (n = 290,000);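 active means inhibition above the mean plus 3 SD of all compounds in the same screening run, cut at about 4.5% in these data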;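 further: 0% = IMP-1 with DMSO and 100% = DMSO wells lacking enzyme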
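Test system: recombinant IMP-1 enzyme, purified / Medium: HEPES buffer pH 7.1 with ZnSO4 and Brij 35 / Doses: single dose, 5.6 µM / Times: 25 °C, 15 min preincubation, 25 min reaction / Detection: Epi-absorbance via hydrolysed-nitrocefin quenching of white-plate fluorescence, 480/530 nm, EDTA stop / Evaluation: percent inhibition from optical density relative to buffer-blank wells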
Starred values were filed as active, the others as inactive; x = not tested or not shown. Only some compounds are listed: those with a hit (about 1.9% of all), similar ones and a draw of the others.

SMILES	core dimer inh	NadD block	VIM-2 inhibitor	IMP-1 inhibitor
Cc1c([N+](=O)[O-])cc(C(=O)Nc2ccc(NC(=O)c3ccco3)cc2)cc1[N+](=O)[O-]	10	-1	-3	-2
Cc1c(CC(=O)N[C@@H](C)C(=O)O)c(=O)oc2c(C)c3occ(-c4ccccc4)c3cc12	x	2	10*	-2
O=C(O)C1C2C=CC3(O2)C1C(=O)N1c2ccccc2C2OCCC2C13 (stereo not drawn)	-7	4	11*	1
C/C(=N\NC(=O)c1cc2ccccc2cc1O)c1ccccn1	0	8	-4	-3
CCn1c(O)c(/C=C/C=C/C=Nc2ccccc2)sc1=S	28	4	-7	-4
COc1cccc(N2CC(C(=O)Nc3nnc(SCC(=O)N4CCCC4)s3)CC2=O)c1 (stereo not drawn)	8	2	-1	0
O=C(Nc1ccccc1N1CCOCC1)c1cc(-c2ccco2)nc2ccccc12	56*	18	-4	-5
CCN(CC(=O)Nc1ccc(NC(C)=O)cc1)C(=O)/C=C/c1ccc(S(=O)(=O)N2CCCCCC2)cc1	18	9	-3	-3
Cc1cc(=O)oc2cc(OC(C)C(=O)NCCCN3CCCC3=O)c(Cl)cc12 (stereo not drawn)	-10	-4	-3	-4
CCOC(=O)c1[nH]c2ccc(F)cc2c1NC(=O)c1ccccc1C(=O)O	x	-3	9.8*	3
O=C(/C=C/c1ccccc1Cl)c1ccccc(=O)c1O	7	3	2	11*
CCN(CC)C(=O)c1ccc2sc([C@@H]3O[C@H](CO)[C@H](O)[C@H](O)[C@H]3O)nc2c1	x	-3	x	x
CN1C(C(=O)NCc2ccc(OC(F)(F)F)cc2)CC2Cn3c(nc4cc(Cl)c(Cl)cc43)C21 (stereo not drawn)	-5	-8	x	x
CCC(C)NCCOc1ccccc1C (stereo not drawn)	-2	0	-3	28*
CC(=O)Nc1ccc(C(=O)COC(=O)c2ccco2)c(F)c1	x	-5	x	x
CC(C)CN(C(=O)COC(=O)c1cc2c(s1)CCC2)C1CCS(=O)(=O)C1 (stereo not drawn)	88*	7	1	-1
COc1ccccc1CNC(=O)CN(Cc1ccc(Cl)cc1)S(C)(=O)=O	2	-5	-3	-2
COc1ccc(NC(=O)CN(C)C(=O)Cc2ccsc2)cc1	1	-4	1	5.0*
N#Cc1c(Cl)cccc1-n1ccnc1	2	2	-2	-3
Cc1c(OC(C)C(=O)NCCN2CCOCC2)ccc2c3c(c(=O)oc12)CCCC3 (stereo not drawn)	-3	-2	9.6*	-1
O=C(c1ccco1)[C@@H]1[C@@H]2C(=O)N(c3ccc(Br)cc3)C(=O)[C@@H]2C2c3ccccc3C=CN21 (stereo partly drawn)	x	32*	-2	1
CCSc1nc2sc3c(c2c2nnc(SCC(=O)NCc4ccco4)n12)CCCC3	58*	x	-3	-8
Cc1cc(Cl)c2oc(C(=O)N3CCN(c4ccncc4)CC3)c(C)c2c1	0	3	7.8*	-4
O=C(N/N=C/c1cc(Br)cc(Br)c1O)c1cccc(S(=O)(=O)N2CCOCC2)c1	0	35*	-2	-2
Cc1ccc(C2=C(c3ccc([N+](=O)[O-])cc3)C(=O)OC2)cc1C	25	-3	-2	13*
SMILES	core dimer inh	NadD block	VIM-2 inhibitor	IMP-1 inhibitor
Cc1ccc(N2CCN(C3=NC(=O)/C(=C\c4cn[nH]c4-c4ccccc4)S3)CC2)cc1	24	42*	-3	-2
COCCC(=O)N1CCC(Oc2ccc(C(=O)N3C[C@@H]4CCC[C@H]3C4)cc2)CC1	-10	-3	0	5.1*
O=C1C(=Cc2ccc(Br)o2)C(=O)c2ccccc21	9	33*	-3	-1
CC1CCCCC12NC(=O)N(CC(=O)Nc1sc3c(c1C(N)=O)CCC3)C2=O (stereo not drawn)	69*	2	-4	-4
CCn1c(=S)sc2c(=O)n(CC(=O)Nc3cccc(Cl)c3)c(C)nc21	1	3	0	1
O=C(Nc1nc(-c2ccccc2)cs1)C1CCCN(S(=O)(=O)c2ccccc2)C1 (stereo not drawn)	15	12	-1	-3
COCCn1c(SCC(=O)NC2CCCC2)nc2c(c1=O)SCC2	4	-2	-1	1
Cc1nn(-c2ccccc2)c(N2CCCCC2)c1/C=N/NC(=O)c1ccncc1	-4	1	0	-4
O=C(/C=C/Nc1ccc(S(=O)(=O)Nc2ncccn2)cc1)c1cccs1	0	3	-2	-1
Nc1nnnn1CC(=O)N/N=C/c1cc([N+](=O)[O-])ccc1Cl	-2	1	0	0
O=C1CCCCC(=O)[C@H](OC(=O)c2ccccc2)C[C@H](c2ccccc2)O1	x	-7	x	x
O=C(/C=C\c1ccco1)c1ccc(NC(=O)c2ccco2)cc1	57*	15	0	-2
O=S(=O)(Nc1nc(-c2ccco2)c(-c2ccco2)s1)c1ccc(F)cc1F	x	6	x	x
CCCCSc1nc2c(cc1C#N)CCC2	3	-5	-4	-5
N#Cc1cccc(NC(=O)CSc2ccccc2)c1	-10	-3	-2	-3
COc1ccc(CC(=O)Nc2ccc(C(C)=O)cc2)cc1	18	-8	2	8.0*
O=C(c1cc2ccccc2o1)N1CCN=C1SCc1cccnc1	-1	9	9.4*	-1
COc1ccc(C2=C(c3ccc([N+](=O)[O-])cc3)C(=O)OC2)cc1	6	-2	-1	3
O=[N+]([O-])c1cccc(-n2cc3ccc([N+](=O)[O-])cc3n2)c1	x	6	x	x
Cc1c(NC(=S)SCc2ccccc2)c(=O)n(-c2ccccc2)n1C	3	3	-5	-3
CCOC(=O)c1cnc(-n2nc(C)cc2C)nc1NC	-3	-3	8.1*	-4
O=C(O)c1ccc(N2C(=O)c3cccc(Oc4ccc(Cl)cc4)c3C2=O)cc1	13	0	6	17*
CCc1ccccc1NC(=O)CN(C)S(=O)(=O)c1ccc(-c2ccc(=O)[nH]n2)s1	12	11	-1	-2
Cc1ccc(Oc2ncccc2/C=N/OCc2ccc(Cl)c(Cl)c2)cc1	-9	3	0	4.7*
COc1ccc(OC)c2c(=O)cc(C(=O)O)[nH]c12	-2	-5	-2	-5
CCOc1ccc(-n2cc(C(=O)Nc3cccc(Cl)c3)c3cc(OC)c(OC)cc3c2=O)cc1	48*	-10	-4	-6
O=C(NCc1ccccc1CN1CCCC1)c1cc2ccccc2o1	x	-3	x	x
O=C1/C(=C/C=C/c2ccco2)SC(=S)N1NS(=O)(=O)c1ccccc1	65*	14	1	-2
CC(/C=C(\NC(=O)c1ccccc1)C(=O)N=Nc1c(O)[nH]c2ccc(C)cc12)=C\c1ccccc1	40	39*	-4	-3
COC(=O)Cn1c(=NC(=O)c2nc3ccccc3s2)sc2cc(S(N)(=O)=O)ccc21	19	14	0	-3

From PubChem BioAssay
